Screening results as filed in PubChem.
KCNK9 inh – inhibitors of human KCNK9 two-pore domain potassium channel | Q9NPC2 | HEK293 KCNK9, FluxOR thallium flux fluorescence; hits give low values | 310,000 compounds, 1.2% hits | B-score at 10 µM;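 active means ratio B-score over 3 SD below the library mean, with starting fluorescence within 5 SD of its mean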;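 further: negative B-score means less thallium flux so channel inhibition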
KCNQ1 pot – potentiators or activators of human KCNQ1 potassium channel; B-score at 10 µM; P51787; 310,000 compounds, 0.35% hits; CHO-K1 KCNQ1, thallium flux FluxOR fluorescence; hits give high values;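 active means fluorescence ratio B-score, a plate-corrected score, at least three library SD, with initial intensity B-score within 5 SD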
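assay system = KCNQ1-transfected CHO-K1 cells | medium = assay buffer with matched DMSO | probe or stimulus = depolarizing K+/Tl+ stimulus, K2SO4 and Tl2SO4 each 12.5 mM in 5x stock | dosing = single dose | incubation = dye 90 min, compound 20 min, room temperature | detection = kinetic FluxOR fluorescence, 10 s baseline plus 110 s post-stimulus | evaluation = ratio B score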
KCNK3 inh – human KCNK3 channel inhibition, primary screen; O14649; CHO-KCNK3 thallium flux, FluxOR fluorescence; hits give low values; B-score at 10 µM; 340,000 compounds, 0.84% hits; AID 602410;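 active means B-score under library mean minus 4 SD, starting fluorescence ratio at most library mean plus 5 SD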;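 further: more negative B-score means stronger inhibition of thallium flux through KCNK3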
Kir21 inh – Kir2.1 (mouse) channel inhibition. P35561. HEK293-Kir2.1, FluxOR thallium flux fluorescence; hits give low values. B-score at 10 µM. 310,000 compounds, 0.85% hits. AID 1672;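 active means fluorescence ratio B-score at or below minus 3 SD of library scores, with starting-brightness B-score within 2 SD, cut at about -4.2 in these data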;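 further: channel flux triggered by added potassium and thallium sulfate stimulus; B-score of peak minus minimum fluorescence over baseline after thallium stimulus; more negative B-score means stronger Kir2.1 block with less thallium influx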
Target sequence (P35561 whole entry, looked up): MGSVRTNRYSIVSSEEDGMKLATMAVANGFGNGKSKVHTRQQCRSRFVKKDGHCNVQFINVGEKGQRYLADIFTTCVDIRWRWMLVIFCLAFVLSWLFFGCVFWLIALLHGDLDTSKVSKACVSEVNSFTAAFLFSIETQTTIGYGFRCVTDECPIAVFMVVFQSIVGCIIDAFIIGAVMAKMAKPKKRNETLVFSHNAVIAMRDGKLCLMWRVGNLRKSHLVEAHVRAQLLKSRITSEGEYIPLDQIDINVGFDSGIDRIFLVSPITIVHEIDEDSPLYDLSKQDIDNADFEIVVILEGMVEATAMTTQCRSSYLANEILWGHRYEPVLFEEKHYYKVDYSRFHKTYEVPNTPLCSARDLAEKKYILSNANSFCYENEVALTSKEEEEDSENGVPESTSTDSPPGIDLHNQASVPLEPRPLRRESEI
KCNQ1 block – inhibitors of human KCNQ1 potassium channel | P51787 | CHO-K1 KCNQ1, FluxOR thallium flux fluorescence; hits give high values | B-score at 10 µM | 310,000 compounds, 1.3% hits;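 active means compounds whose thallium flux B-score, printed positive for inhibition, exceeds three library SD while starting fluorescence stays within three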;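 further: channel opened by potassium depolarization with thallium stimulus after 20 min compound exposure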
hERG protect – hERG (human) protection from proarrhythmic block; Q12809; CHO-hERG, FluxOR thallium flux, dofetilide IC70 present; activation (rescue from dofetilide block), less the hit threshold, % at 10 µM; 310,000 compounds, 0.51% hits;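 active means activation above the mean of controls blocked by dofetilide plus 5 SD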;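 further: thallium influx through hERG after potassium depolarization seen as dye fluorescence rise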
KCNK9 inh conf – human KCNK9 inhibitor confirmation. HEK293 KCNK9 cells, FluxOR thallium flux fluorescence. shares compounds with KCNK9 inh. inhibition, % at 10 µM. 4,900 compounds, 43% hits;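 active means thallium signal inhibited by more than 5 SD of the compound-free buffer control wells, on both duplicate plates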;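 further: 0% = assay buffer control wells without compound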
Kir21 sel – selectivity of KCNK9 modulators against mouse Kir2.1; shares compounds with KCNK9 inh; Kir2.1 cells, FluxOR thallium flux fluorescence; inhibition, % at 10 µM; 4,900 compounds, 4% hits; AID 492993;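 active means thallium signal drop more than 5 SD beyond the mean of the no-compound control wells, seen in both duplicate plates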;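 further: signal is fluorescence rise after thallium addition divided by baseline fluorescence; plate controls were assay buffer only for no effect and full block by chlorpromazine control for full effect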
HEK293 Tl ctr – non-induced cell nonspecific activity of KCNK9 modulators; shares compounds with KCNK9 inh; 4,900 compounds, 40% hits; inhibition, % at 10 µM; non-induced KCNK9-HEK293, FluxOR thallium flux;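 active means thallium signal drop beyond 5 SD of the untreated control mean, on both duplicate plates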;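 further: plate controls were buffer only IC0 wells for no effect and SID17386958 at its maximal inhibitory level for full effect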
Numbers without * were called inactive; i = inactive; nt = no result shown. Sampled rows, rich in hits. Any-hit rate of the full collection: about 3.7%.

SMILES	KCNK9 inh	KCNQ1 pot	KCNK3 inh	Kir21 inh	KCNQ1 block	hERG protect	KCNK9 inh conf	Kir21 sel	HEK293 Tl ctr
O=C(NCC1COCCO1)c1cc(COc2ccc(F)cc2F)on1 (stereo not given)	i	i	i	0.21	i	-8	nt	nt	nt
Cc1cccc2sc(NC(=O)C3CC3)nc12	i	i	i	0.92	i	-5	nt	nt	nt
COc1ccc(NC(=O)CCCN2C(=O)C3CC=CCC3C2=O)cc1 (stereo not given)	i	i	i	-1.2	i	-3	nt	nt	nt
COCCn1c(Cc2ccccc2)nnc1SCc1ccc([N+](=O)[O-])cc1	i	i	i	-1.4	i	0	nt	nt	nt
Cc1cc(Oc2cnn(C(C)(C)C)c(=O)c2Cl)cc(C(C)C)c1	i	i	i	-0.64	i	-21	i	i	i
CC(C)CNC(=O)C1CCN(S(=O)(=O)c2ccc3c(c2)OCCO3)CC1	i	i	i	-0.06	i	-12	nt	nt	nt
CCCCN(Cc1ccccc1)S(=O)(=O)c1cc(Br)cc2c1N(C(C)=O)C(C)C2 (stereo not given)	-15*	i	i	-0.08	i	-16	i	i	54%*
O=C1c2ccccc2C(O)N1Cc1ccco1 (stereo not given)	i	i	i	-0.89	i	-7	nt	nt	nt
CCN(CC)S(=O)(=O)c1ccc(N2CCOCC2)c(NC(=O)c2ccc3c(c2)OCCO3)c1	i	i	i	0.16	i	-13	nt	nt	nt
O=C(Nc1c(S(=O)(=O)c2ccc(Cl)cc2)csc1Br)c1ccccc1Cl	-11*	i	i	-0.16	i	-5	38%*	i	35%*
CCN(CC)CCN(Cc1cc2ccc(C)cc2[nH]c1=O)C(=O)Nc1ccc(Cl)cc1	i	i	i	0.45	i	-16	nt	nt	nt
COc1ccc(C(=O)NC(=S)NC2CCSC2=O)cc1 (stereo not given)	i	i	i	-1.1	i	-12	nt	nt	nt
CC(C)(CNC(=O)CNC(=O)c1ccc(Cl)cc1Cl)N1CCOCC1	nt	nt	i	nt	nt	nt	nt	nt	nt
CC1CC2(C)Oc3ccccc3CC2C(C)C1CNCCCN(C)C (stereo not given)	i	i	i	-3.8	i	-6	nt	nt	nt
COc1ccccc1C/C(N)=N/OC(=O)COc1cc(C)cc(C)c1C	i	i	i	-0.7	i	-4	nt	nt	nt
CC12COC3(C(=O)Nc4ccccc4)CC1CCC32C (stereo not given)	i	i	i	1.9	i	-7	nt	nt	nt
CCc1ccc(/C=C2\SC(=S)N(CCCC(=O)Nc3ccccc3C(=O)O)C2=O)cc1	i	i	i	1.1	i	-9	i	i	i
Nc1nc(Nc2cccc(C(F)(F)F)c2)nc(C(F)(F)F)n1	-9.3*	i	i	2	i	-6	40%*	i	i
COc1ccccc1CNC(=O)c1cc(-c2ccccc2)nn1CC1CC(c2cccc([N+](=O)[O-])c2)=NO1 (stereo not given)	-8.7*	i	i	-1.6	i	-8	44%*	i	30%*
CC(Sc1nnc(N)s1)C(=O)c1c(N)n(C)c(=O)n(C)c1=O (stereo not given)	nt	nt	i	nt	nt	nt	nt	nt	nt
COc1ccc2ccccc2c1CN1CCN(Cc2ccccc2)CC1	i	i	i	-3	i	-17	i	i	i
Cc1c(C(=O)Nc2nc3ccccc3[nH]2)cccc1[N+](=O)[O-]	-8.4*	i	i	1.8	i	-5	47%*	i	26%*
Cc1ccc(COn2c(-c3ccc(Cl)cc3)nc3ccc([N+](=O)[O-])cc32)cc1	i	i	i	0.21	i	-7	nt	nt	nt
Cc1ccc(CN2CCc3c(OCc4ccc(F)cc4)cccc3C2=O)cc1	-13*	i	i	-1.8	i	-11	71%*	i	42%*
Cc1cc(C)n(C(=O)c2ccc(C)c(Br)c2)n1	i	i	i	-0.6	i	-7	i	i	i
SMILES	KCNK9 inh	KCNQ1 pot	KCNK3 inh	Kir21 inh	KCNQ1 block	hERG protect	KCNK9 inh conf	Kir21 sel	HEK293 Tl ctr
CCc1nc(SCC(=O)Nc2cc(C)on2)c2c(=O)n(C)c(=O)n(C)c2n1	i	i	i	0.31	i	-9	nt	nt	nt
O=c1c2ccccc2[nH]c(=S)n1CCCN1CCC(Cc2ccccc2)CC1	i	i	i	-1.2	i	-12	i	i	i
COc1ccc(-c2nc(-c3ccccc3)c(-c3cc([N+](=O)[O-])ccc3C)[nH]2)cc1OC	-12*	i	i	0.22	14*	-7	54%*	i	33%*
COc1ccccc1N1CCN(C(=O)CSc2ncccc2-c2nc3ccccc3[nH]2)CC1	i	i	i	0.39	i	-16	nt	nt	nt
O=C(NCCCN1CCOCC1)c1ccc2c(=O)n(Cc3ccc(Cl)cc3)c(=S)[nH]c2c1	i	i	i	1.3	i	-10	nt	nt	nt
CN(c1ccc([N+](=O)[O-])cc1C(=O)Nc1ccccc1)C1CCCCC1	-13*	i	i	-1.1	i	-13	30%*	i	42%*
Cc1nn(-c2ccccc2)c(C)c1NC(=O)COC(=O)c1cc(Br)ccc1O	i	i	i	-0.03	i	-12	nt	nt	nt
CC(=O)c1ccc(-c2ccc(C(=O)NCC3CCCO3)o2)cc1 (stereo not given)	i	i	i	0.42	i	-4	nt	nt	nt
CC(C)NC(=O)c1cnc(N2CCN(c3ccccn3)CC2)c2ccccc12	i	i	i	2.1	i	-3	nt	nt	nt
c1ccc(OCCOc2ncnc3ccccc23)cc1	i	i	i	-1.5	i	-11	nt	nt	nt
CCCCN1C(=S)NC[C@@H]1c1ccccc1	i	i	i	-0.49	i	-6	nt	nt	nt
O=C(Oc1ccc(-c2nnco2)cc1)c1ccco1	i	i	i	-0.29	i	-4	nt	nt	nt
Cc1cnc(C)c(N2CCN(Cc3nc(-c4ccccc4)no3)CC2)n1	i	i	i	1.8	i	-7	nt	nt	nt
Cc1c(C)n(CCc2ccccc2)c2ncnc(NCCCN(C)C)c12	i	i	i	-0.92	i	-7	nt	nt	nt
